Bioassay records (PubChem)
FLuc inhib CS = counter-screen for luciferase assay inhibitors: firefly luciferase inhibition | P08659 | inhibition, % at 10 µM | AID 1006 | 1.5% of 200,000 active | ATPLite firefly luciferase biochemical luminescence, 10 min;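 active means inhibition above about 50% when tested at 10 µM, limit read from the data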
Target sequence (P08659 whole entry, looked up): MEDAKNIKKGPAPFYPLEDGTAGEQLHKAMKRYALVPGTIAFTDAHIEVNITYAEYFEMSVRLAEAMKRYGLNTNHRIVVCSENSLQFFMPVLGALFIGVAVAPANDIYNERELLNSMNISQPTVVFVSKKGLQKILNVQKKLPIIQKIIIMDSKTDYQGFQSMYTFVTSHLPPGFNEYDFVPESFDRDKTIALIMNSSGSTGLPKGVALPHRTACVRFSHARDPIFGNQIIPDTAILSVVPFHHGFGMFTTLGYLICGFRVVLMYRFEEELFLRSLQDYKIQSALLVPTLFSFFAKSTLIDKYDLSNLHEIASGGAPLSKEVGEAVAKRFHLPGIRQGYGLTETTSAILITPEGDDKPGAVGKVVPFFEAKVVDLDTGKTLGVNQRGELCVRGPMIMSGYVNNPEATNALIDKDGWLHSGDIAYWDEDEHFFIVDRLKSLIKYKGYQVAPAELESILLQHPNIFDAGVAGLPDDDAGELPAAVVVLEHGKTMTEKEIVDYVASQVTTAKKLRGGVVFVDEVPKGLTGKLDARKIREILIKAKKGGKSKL
STAT1 activator = increases IFN-gamma driven STAT1 reporter signal | NIH 3T3 STAT1-luciferase reporter, luminescence; 100% = IFN-gamma alone, no compound | activation (% of control), % at 5.5 µM | 2.6% of 200,000 active;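 active means activation above the screen-wide mean activation plus 3 SD, cut at about 130% in these data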
FLuc stim CS = firefly luciferase counter-screen for stimulation assays; ATPlite luciferase biochemical, luminescence, 10 min; 0 = ATP-free wells, 1 = DMSO control; activation factor at 10 µM; 200,000 tested, under 10 active;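 active means luciferase activation factor, scaled between plate controls, of at least 2 with compound at 10 µM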
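System: luciferase plus luciferin reagent, cell-free; medium: PBS as buffer for the ATP substrate; dosing: test compounds dosed from 2 mM stocks in 100% DMSO; timing: 10 min post-reagent at room temperature; measured by: luminescence measurement of luciferase light output; evaluation: luciferase activation, seen as luminescence increase over controls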
NF-kB expr up = raises NF-kB expression in human neuronal cells; fold change at 12.5 µM; 1.6% of 190,000 active; NF-kB reporter expression; hits give high values; in the data active means fold change above about 3.3
APP 5'UTR act = APP 5'UTR luciferase reporter activation. SH-SY5Y APP 5'UTR luciferase reporter, luminescence; zero percent = DMSO vehicle wells. activation, % at 2 µM. 1% of 190,000 active. AID 1276;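 active means activation above a set limit, based on mean plus 3 SD of controls, cut at about 140% in these data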
Hits are given with their value; i = inactive; nt = not tested or not shown. Only some compounds are listed: those with a hit (about 4.1% of all), similar ones and a draw of the others.

SMILES | FLuc inhib CS | STAT1 activator | FLuc stim CS | NF-kB expr up | APP 5'UTR act
O=C(NCC1CCCO1)c1ccc2nc(N3CCCCC3)sc2c1 (stereo unspecified) | i | 130 | i | i | i
O=C(NC(=S)Nc1ccc2c(c1)OCO2)c1ccc(Cl)cc1 | i | 130 | i | i | 165
O=C(c1ccccc1)c1ncc(C(F)(F)F)cc1Cl | i | i | i | i | i
Cc1cc(NC(=O)NC(=O)c2cccc(OC(F)(F)C(F)F)c2)n[nH]1 | i | 132 | i | i | i
Fc1ccccc1-c1nc2ccccc2[nH]1 | 55 | 134 | i | i | i
COc1ccc(-c2noc(-c3ccccc3-c3ccccc3)n2)cc1 | i | i | i | i | i
O=C1C2C3C=CC(C3)C2C(=O)N1c1ccc2c(c1)CCC2 (stereo unspecified) | i | i | i | i | i
Cc1cccc(C(=O)O/N=C(\N)c2ccc(Br)cc2)c1 | i | i | i | 4 | i
CC(=O)Nc1ccc(C2=NN(Cc3nnc(-c4ccccc4)o3)C(=O)SC2)cc1 | i | i | i | i | i
S=c1nc(-c2ccccc2)oc2c1CCCC2 | i | 132 | i | 4 | i
CCc1ccc(C(=O)NC(=S)Nc2ccc3c(c2)OCCO3)cc1 | i | 146 | i | 5.4 | 136
Cc1ccc(CSc2nnc(C)c(=O)[nH]2)cc1 | i | i | i | i | i
Cc1ccc(C(=O)N/N=C(/CC(=O)c2cccs2)C(F)(F)F)cc1 | i | i | i | i | i
CCCCCNCc1ccc(Cl)cc1 | i | i | i | i | i
COc1cc(/C=N/Nc2nc(N3CCCC3)nc(N3CCCC3)n2)ccc1O | i | i | i | i | i
C(=N\Nc1nc2ccccc2[nH]1)/c1ccccn1 | 96 | i | i | i | i
O=C(NCCc1ccccc1)c1cccc([N+](=O)[O-])c1 | i | i | i | i | i
COc1ccc(C(=O)O/N=C2\CCS(=O)(=O)c3sccc32)cc1 | i | i | i | i | i
N/C(=N\OC(=O)C12CC3CC(CC(C3)C1)C2)c1ccccc1 | 64.7 | i | i | i | i
O=C(N/N=C/c1ccc[nH]1)c1ccc2c(c1)OCO2 | 73 | i | i | i | i
O=C(c1ccc2ccccc2c1)N1CCN(c2ccc(O)cc2)CC1 | i | i | i | 4.1 | i
C/C(=N\N1C(=O)c2ccccc2NC1c1ccccc1)c1ccccc1O (stereo unspecified) | i | 140 | i | i | i
Cc1nc(Nc2ccc(F)cc2)[nH]c(=O)c1CCC(C)C | i | i | i | i | i
O=C(CSc1n[nH]c(=O)[nH]c1=O)N/N=C/C=C\c1ccccc1 | i | i | i | i | i
O=C(/C=C/c1ccccc1Cl)c1ccc[nH]1 | i | i | i | 4.3 | i
SMILES | FLuc inhib CS | STAT1 activator | FLuc stim CS | NF-kB expr up | APP 5'UTR act
O=C1c2cccc3c([N+](=O)[O-])ccc(c23)C(=O)N1Cc1cccnc1 | i | i | i | 3.8 | i
NC(=O)/C(=C/c1ccc2c(c1)OCO2)NC(=O)c1ccco1 | i | i | i | i | i
O=C(NCc1cccs1)C1CC(c2ccc(F)cc2)=NO1 (stereo unspecified) | i | i | i | i | i
c1ccc2c(c1)CNC1(CCCCC1)C2 | i | i | i | i | i
CCCNC(=O)CS(=O)Cc1nc(-c2cccc(OC)c2)oc1C (stereo unspecified) | i | i | i | i | i
O=C(NC1=NCCS1)Nc1ccccc1 | i | 135 | i | i | i
Cc1ccsc1/C=N\NC(=O)c1ccc2c(c1)OCO2 | 77 | i | i | 4.3 | i
CCCC(O)(CCC)C(=O)NN(C(=O)CCl)c1ccccc1 | i | i | i | 7.16 | i
Cc1ccnc(NC(=O)Nc2ccc3c(c2)OCO3)c1 | 58 | 146 | i | 4.9 | 144
CSc1ncccc1-c1nc2ccccc2[nH]1 | i | i | i | i | i
O=C(Nc1ccc(Oc2cccnc2)cc1)c1cccc([N+](=O)[O-])c1 | i | i | i | i | i
Clc1ccccc1OCc1nnc(-c2ccccc2Br)o1 | i | 137 | i | i | i
CCOc1cc(C=O)ccc1OCC(N)=O | i | i | i | i | i
NC(=O)c1ccc(NCCCN2CCOCC2)c([N+](=O)[O-])c1 | i | i | i | nt | i
Cc1nc2ccccn2c1C(=O)/C=C/c1ccc(F)cc1 | i | 128.7 | i | 3.44 | i
Cc1cc(C)cc(OCC(=O)NCC2CCCO2)c1 (stereo unspecified) | i | i | i | i | i
CC(C)[C@H](NC(=O)c1ccco1)C(=O)OCC(=O)Nc1cccc(F)c1 | i | i | i | i | i
COc1ccc(COc2ccccc2C(=O)NCc2ccccc2)cc1F | i | i | i | i | i
Cc1ccccc1NS(=O)(=O)c1ccc(NC(=O)c2ccco2)cc1 | i | i | i | i | i
CC(C)CCNC(=O)c1cccc(C(=O)NCCC(C)C)c1 | i | i | i | i | i
CCC(=O)Nc1cccc(C(=O)/C=C/c2ccc(F)cc2)c1 | i | i | i | 3.8 | i
COc1cccc(C(=O)O/N=C(\N)c2ccncc2)c1 | 89 | 139 | i | i | i
O=C(CSc1nnc(NC2CCCCC2)s1)Nc1ccc2c(c1)C(=O)c1ccccc1C2=O | i | 139.2 | i | i | i
Nc1cc(-c2nc3ncccc3o2)ccc1Cl | i | 129.9 | i | i | i
C/C(=N/NC(=O)c1ccoc1C)C12CC3CC(CC(C3)C1)C2 | i | i | i | i | 158.3
SMILES | FLuc inhib CS | STAT1 activator | FLuc stim CS | NF-kB expr up | APP 5'UTR act
S=c1oc(-c2ccncc2)nn1CCc1ccncc1 | i | i | i | i | i
O=C(O)CCN1C(=O)c2ccc(NC(=O)CSCc3ccccc3)cc2C1=O | i | i | i | i | i
O=C(OCC(F)(F)F)c1cccc(COc2ccc3ccccc3c2)c1 | i | i | i | 8.1 | i
CN(C)c1ccc(C(=O)Nc2nc3c(s2)CCCC3)cc1 | 58 | i | i | i | i
CCOC(=O)c1cnc2ccc(C(=O)OC)cc2c1Nc1cccc(C(=O)O)c1 | i | i | i | i | i
NC(=O)c1ccccc1-c1nc(-c2ccccc2)no1 | i | i | i | i | i
S=C(c1ccc(-c2ccccc2Cl)o1)N1CCOCC1 | i | i | i | i | i
Cc1cccc(NC(=O)c2cnc3n(c2=O)CCS3)c1 | i | 132 | i | i | i
O=C1CCCc2nc(N3CCc4ccccc43)ncc21 | 65 | 150 | i | 8 | i
CC(=O)c1noc(C)c1C(=O)Nc1nccs1 | i | i | i | i | nt
CC1CCc2c(sc(NC(=O)COC(=O)C3CCCO3)c2C#N)C1 (stereo unspecified) | i | i | i | i | i
CCOC(=O)c1c(NC(=O)C[n+]2ccc(Cc3ccccc3)cc2)sc(C)c1C | i | i | i | i | i
O=C(N/N=C\c1ccc2c(c1)OCO2)c1ccco1 | 75 | 147 | i | i | i
COc1ccc(NC(=O)c2c(Cl)nc3ccccn23)cc1 | i | 133.9 | i | i | i
CC(C)CCNC(=O)C(=O)Nc1ccccc1 | i | 129 | i | i | i
Oc1ccc(-c2cn3cc(C(F)(F)F)ccc3n2)cc1 | 95 | i | i | 13 | 229
Oc1ccc(/C=C/c2ccc3ccccc3n2)cc1 | 86 | i | i | i | i
COc1ccc(C(=O)NC(=S)N(CCC(C)C)c2c(N)n(Cc3ccccc3)c(=O)[nH]c2=O)cc1 | i | i | i | i | i
